Bioassay records: PubChem BioAssay, several laboratories
APJ antagonist: blocks the human apelin receptor APJ; actives 0.32% (n = 330,000); CHO-K1 APJ beta-arrestin complementation, luminescence; inhibition, % at 20 µM; AID 2521;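 active = inhibition above about 40% at 20 µM, limit read from the data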;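 note: cells challenged with 10 nM apelin-13 agonist together with compound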
Target sequence (P35414 whole entry, looked up): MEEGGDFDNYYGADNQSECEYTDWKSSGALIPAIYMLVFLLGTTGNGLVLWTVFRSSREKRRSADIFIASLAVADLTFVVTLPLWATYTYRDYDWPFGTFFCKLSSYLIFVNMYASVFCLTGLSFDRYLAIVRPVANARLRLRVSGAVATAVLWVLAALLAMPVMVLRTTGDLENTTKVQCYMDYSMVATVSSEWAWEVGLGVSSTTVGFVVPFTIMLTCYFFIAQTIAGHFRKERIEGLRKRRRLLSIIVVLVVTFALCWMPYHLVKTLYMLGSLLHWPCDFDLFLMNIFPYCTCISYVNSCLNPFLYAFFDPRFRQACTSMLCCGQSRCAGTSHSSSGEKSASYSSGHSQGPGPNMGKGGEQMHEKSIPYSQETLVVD
CCR6 antagonist: CCR6 (human) receptor antagonism; P51684; CHO-K1 CCR6 PathHunter beta-arrestin, luminescence, CCL20-stimulated; inhibition, % at 20 µM; actives 0.49% (n = 340,000);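 active = compounds whose inhibition of the agonist-driven luminescence signal at 20 µM reaches about 50%, limit read from the data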;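 note: cells stimulated with CCL20 at 14 nM final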
EBI2 block: EBI2 (human) antagonism; P32249; EBI2 beta-arrestin recruitment, luminescence, 7a,25-OHC stimulated; inhibition, % at 5 µM; actives 0.81% (n = 360,000); AID 651636; in the data active = inhibition above about 38%;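 note: enzyme fragment complementation signal reports receptor beta-arrestin coupling in cells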
APJ ag: agonists of human APJ apelin receptor; AID 2520; activation, % at 20 µM; actives 0.11% (n = 330,000); CHO-K1 APJ PathHunter beta-arrestin, luminescence; 0% DMSO wells, 100% apelin;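 active = activation more than six SD over the plate average, tested at 20 µM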
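Assay system: CHO-K1 APJ beta-arrestin complementation cell line / Compound: single test compound dose, 20 µM final, 1% DMSO / Times: overnight seeding, 90 min compound at 25 °C, 1 h detection / Technique: beta-gal luminescence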
HTR2A ag: mouse HTR2A agonism via beta-arrestin recruitment | P35363 | actives 0.66% (n = 360,000) | activation, % at 7.6 µM | CHO-K1 mHTR2A beta-arrestin complementation, luminescence; percent of 30 µM serotonin response | AID 624169;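 active = activation above a run cutoff, the mean activation of all tested compounds plus 3 SD, cut at about 14% in these data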
CXCR6 inh: inhibitors of human CXCR6 receptor; O00574; CHO-K1 PathHunter CXCR6 beta-arrestin, luminescence; inhibition, % at 20 µM; actives 0.36% (n = 360,000); AID 602244; in the data active = inhibition above about 34%, passing the limit was not always enough;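 note: antagonist mode with CXCL16 agonist at 10 nM final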
EBI2 conf: EBI2 (human) antagonism, single concentration confirmation; EBI2 beta-arrestin luminescence, 7a,25-OHC antagonism; shares compounds with EBI2 block; actives 29% (n = 2,400); inhibition, % at 5 µM;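 active = inhibition of at least 50%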
EBI2 agonist: EBI2 agonism counter-screen; activation, % at 5 µM; shares compounds with EBI2 block; EBI2-expressing cells, agonist mode, luminescence, 60 min; 0% vehicle, 100% 7α,25-dihydroxycholesterol control; AID 652000; 2,400 tested, under 10 active;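 active = activation of at least 50%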
bGal counter: beta-galactosidase inhibition counter-screen; shares compounds with EBI2 block; purified beta-galactosidase, luminescent Galacton Star, 15 min; inhibition, % at 5 µM; actives 1% (n = 2,400); AID 652176;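 active = replicate-average signal at least 3 plate SD below neutral wells, shown as high inhibition, flagging enzyme-inhibiting false positives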;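 note: higher means stronger loss of beta-gal luminescence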
Numbers stand for hits; - = inactive; . = no result given. In the library only some 2.1% were active in any assay of this set; here they are far more common.

SMILES	APJ antagonist	CCR6 antagonist	EBI2 block	APJ ag	HTR2A ag	CXCR6 inh	EBI2 conf	EBI2 agonist	bGal counter
COc1cc(OC)c(OC)cc1CNCCc1cccc(F)c1	-	-	-	-	-	-	.	.	.
O=C(COc1ccc2ccccc2c1)N1CCN(C2CCN(Cc3ccccc3)CC2)CC1	-	-	-	-	-	-	.	.	.
O=c1[nH]c(=S)n(-c2ccccc2)c(O)c1C=NCc1ccccn1	-	-	-	-	-	-	.	.	.
CCC(C)OC(=O)c1c(N)n(Cc2cccs2)c2nc3ccccc3nc12 (stereo not drawn)	-	-	44	-	-	-	-	-	-
O=c1c2ccccc2nc(-c2cccs2)n1-c1cnccn1	-	-	-	-	-	-	.	.	.
CCOC(=O)[C@]12Cc3cc(OC)ccc3[C@H]1N(Cc1ccccc1)C(=O)c1cc(F)c(F)cc12	.	-	40	.	-	-	-	-	-
O=C(COc1ccc2ccccc2c1)N1CCN(CC2CC3C=CC2C3)CC1 (stereo not drawn)	-	-	85	-	-	-	63	-	-
O=C(COc1ccc(Br)cc1)N1CCN(Cc2ccc3c(c2)OCO3)CC1	-	-	92	-	-	-	70	-	-
COc1ccc(N=Cc2c(O)n(CC3CCCO3)c(=O)[nH]c2=O)cc1 (stereo not drawn)	-	-	55	-	-	-	-	-	-
O=C(COc1ccccc1)c1cn(Cc2ccccc2)c2ccccc12	-	-	46	-	-	-	-	-	-
COc1ccccc1CN1CCN(C(=O)COc2ccc3ccccc3c2)CC1	-	-	70	-	-	-	-	-	-
Cc1ccc(N(C)C(=O)Oc2ccc(C(=O)c3ccc(Cl)cc3)cc2)cc1	-	-	78	-	-	-	-	-	-
O=[N+]([O-])c1ccccc1CNCCc1c[nH]c2ccccc12	-	-	-	-	-	-	.	.	.
Cn1nnc(CC[N+](C)(C)C)n1	-	-	-	-	-	-	.	.	.
Cc1ccc(OCC(=O)N2CCN(Cc3ccc4c(c3)OCO4)CC2)cc1C	-	-	71	-	-	-	57	-	-
O=C(c1ccc2c(c1)ncn2C1CCCCCC1)N1CCC2(CC1)OCCO2	-	-	-	-	-	-	.	.	.
